From ChEMBL document CHEMBL1629686, “Substrate selectivity and a novel role in inhibitor discrimination by residue 237 in the KPC-2 beta-lactamase” (Antimicrob Agents Chemother, 2010)
In brackets after ≈: the same amount, converted by molar mass.

Legend:
Escherichia coli [1] = assay: Antimicrobial activity against Escherichia coli DH10B harboring beta-lactamase KPC-2 T237M mutant by agar dilution method; assay type: functional; conditions: K-12 DH10B
Method in brief: (§1)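 LB agar dilution MICs followed CLSI criteria, with inocula applied by Steers replicator. […] Piperacillin-tazobactam was tested at an 8:1 ratio. Wild-type and mutant blaKPC-2 were carried on pBC SK(+), or wild type on pBR322-catI, in E. coli DH10B.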

Escherichia coli [2] = assay: Antimicrobial activity against Escherichia coli DH10B harboring beta-lactamase KPC-2 T237K mutant by agar dilution method; assay type: functional; conditions: K-12 DH10B; method in brief: as §1
Escherichia coli [3] = assay: Antimicrobial activity against Escherichia coli DH10B harboring beta-lactamase KPC-2 T237A mutant by agar dilution method; assay type: functional; conditions: K-12 DH10B; method in brief: as §1
Escherichia coli [4] = assay: Antimicrobial activity against Escherichia coli DH10B harboring plasmid […] by agar dilution method; assay type: functional; conditions: K-12 DH10B; method in brief: as §1
Escherichia coli [5] = assay: Antimicrobial activity against Escherichia coli DH10B harboring beta-lactamase KPC-2 T237Q mutant by agar dilution method; assay type: functional; conditions: K-12 DH10B; method in brief: as §1
Escherichia coli [6] = assay: Antimicrobial activity against Escherichia coli DH10B harboring beta-lactamase KPC-2 T237H mutant by agar dilution method; assay type: functional; conditions: K-12 DH10B; method in brief: as §1
Escherichia coli [7] = assay: Antimicrobial activity against Escherichia coli DH10B harboring beta-lactamase KPC-2 T237G mutant by agar dilution method; assay type: functional; conditions: K-12 DH10B; method in brief: as §1
Escherichia coli [8] = assay: Antimicrobial activity against Escherichia coli DH10B harboring beta-lactamase KPC-2 T237W mutant by agar dilution method; assay type: functional; conditions: K-12 DH10B; method in brief: as §1
Escherichia coli [9] = assay: Antimicrobial activity against Escherichia coli DH10B harboring beta-lactamase KPC-2 T237V mutant by agar dilution method; assay type: functional; conditions: K-12 DH10B; method in brief: as §1
Escherichia coli [10] = assay: Antimicrobial activity against Escherichia coli DH10B harboring beta-lactamase KPC-2 T237E mutant by agar dilution method; assay type: functional; conditions: K-12 DH10B; method in brief: as §1
Escherichia coli [11] = assay: Antimicrobial activity against Escherichia coli DH10B harboring beta-lactamase KPC-2 T237I mutant by agar dilution method; assay type: functional; conditions: K-12 DH10B; method in brief: as §1
Escherichia coli [12] = assay: Antimicrobial activity against Escherichia coli DH10B harboring beta-lactamase KPC-2 T237D mutant by agar dilution method; assay type: functional; conditions: K-12 DH10B; method in brief: as §1
Escherichia coli [13] = assay: Antimicrobial activity against Escherichia coli DH10B harboring beta-lactamase KPC-2 T237Y mutant by agar dilution method; assay type: functional; conditions: K-12 DH10B; method in brief: as §1
Escherichia coli [14] = assay: Antimicrobial activity against Escherichia coli DH10B harboring beta-lactamase KPC-2 T237L mutant by agar dilution method; assay type: functional; conditions: K-12 DH10B; method in brief: as §1
Escherichia coli [15] = assay: Antimicrobial activity against Escherichia coli DH10B harboring plasmid pBR322-catI carrying beta-lactamase KPC-2 by agar dilution method; assay type: functional; conditions: K-12 DH10B; method in brief: as §1
Escherichia coli [16] = assay: Antimicrobial activity against Escherichia coli DH10B harboring beta-lactamase KPC-2 T237P mutant by agar dilution method; assay type: functional; conditions: K-12 DH10B; method in brief: as §1
Escherichia coli [17] = assay: Antimicrobial activity against Escherichia coli DH10B by agar dilution method; assay type: functional; conditions: K-12 DH10B; method in brief: as §1
Escherichia coli [18] = assay: Antimicrobial activity against Escherichia coli DH10B harboring beta-lactamase KPC-2 T237R mutant by agar dilution method; assay type: functional; conditions: K-12 DH10B; method in brief: as §1
Escherichia coli [19] = assay: Antimicrobial activity against Escherichia coli DH10B harboring beta-lactamase KPC-2 T237S mutant by agar dilution method; assay type: functional; conditions: K-12 DH10B; method in brief: as §1
Escherichia coli [20] = assay: Antimicrobial activity against Escherichia coli DH10B harboring beta-lactamase KPC-2 T237C mutant by agar dilution method; assay type: functional; conditions: K-12 DH10B; method in brief: as §1
Klebsiella pneumoniae [21] = assay: Antimicrobial activity against Klebsiella pneumoniae 1534 expressing beta-lactamase KPC-2 by agar dilution method; assay type: functional
Method in brief: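 MICs were determined by LB agar dilution following CLSI criteria, with a Steers replicator. […] Piperacillin-tazobactam was kept at an 8:1 ratio.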

Escherichia coli [22] = assay: Antimicrobial activity against Escherichia coli DH10B harboring beta-lactamase KPC-2 T237N mutant by agar dilution method; assay type: functional; conditions: K-12 DH10B; method in brief: as §1
Escherichia coli [23] = assay: Antimicrobial activity against Escherichia coli DH10B harboring beta-lactamase KPC-2 T237F mutant by agar dilution method; assay type: functional; conditions: K-12 DH10B; method in brief: as §1
Escherichia coli [24] = assay: Antimicrobial activity against Escherichia coli DH10B harboring plasmid pBC SK(+) carrying wild type beta-lactamase KPC-2 by agar dilution method; assay type: functional; conditions: K-12 DH10B; method in brief: as §1
[25] = Inhibition of Klebsiella pneumoniae 1534 beta-lactamase KPC-2 T237S mutant by competitive assay
Method in brief: (§2)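 Direct competition assay at steady state with purified enzyme at 10 nM. Inhibitor was varied from 5 μM to 5 mM, with nitrocefin 100 μM final as reporter substrate. 1/v0 was plotted against [I], and Ki(observed) was taken as y-intercept divided by slope. This was corrected by 1 + [S]/Km(nitrocefin).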

Klebsiella pneumoniae [26] = assay: Ratio of Ki for Klebsiella pneumoniae 1534 beta-lactamase KPC-2 T237S mutant to Ki for Klebsiella pneumoniae wild type beta-lactamase KPC-2 by competitive assay; method in brief: as §2
Klebsiella pneumoniae [27] = assay: Ratio of Ki for Klebsiella pneumoniae 1534 beta-lactamase KPC-2 T237A mutant to Ki for wild type Klebsiella pneumoniae beta-lactamase KPC-2 by competitive assay
[28] = Inhibition of Klebsiella pneumoniae 1534 beta-lactamase KPC-2 T237A mutant by competitive assay; method in brief: as §2

## C[C@@H](O)[C@H]1C(=O)N2C(C(=O)O)=C(S[C@@H]3CN[C@H](C(=O)N(C)C)C3)[C@H](C)[C@H]12 [MEROPENEM]
Escherichia coli [1]
  MIC: 0.06 µg/mL (≈ 0.156 µM)
Escherichia coli [2]
  MIC: 0.06 µg/mL (≈ 0.156 µM)
Escherichia coli [3]
  MIC: 0.06 µg/mL (≈ 0.156 µM)
Escherichia coli [4]
  MIC: 0.06 µg/mL (≈ 0.156 µM)
Escherichia coli [5]
  MIC: 0.06 µg/mL (≈ 0.156 µM)
Escherichia coli [6]
  MIC: 0.06 µg/mL (≈ 0.156 µM)
Escherichia coli [7]
  MIC: 0.06 µg/mL (≈ 0.156 µM)
Escherichia coli [8]
  MIC: 0.06 µg/mL (≈ 0.156 µM)
Escherichia coli [9]
  MIC: 0.06 µg/mL (≈ 0.156 µM)
Escherichia coli [10]
  MIC: 0.06 µg/mL (≈ 0.156 µM)
Escherichia coli [11]
  MIC: 0.06 µg/mL (≈ 0.156 µM)
Escherichia coli [12]
  MIC: 0.06 µg/mL (≈ 0.156 µM)
Escherichia coli [13]
  MIC: 0.06 µg/mL (≈ 0.156 µM)
Escherichia coli [14]
  MIC: 0.06 µg/mL (≈ 0.156 µM)
Escherichia coli [15]
  MIC: 2 µg/mL (≈ 5.22 µM)
Escherichia coli [16]
  MIC: 0.06 µg/mL (≈ 0.156 µM)
Escherichia coli [17]
  MIC: 0.06 µg/mL (≈ 0.156 µM)
Escherichia coli [18]
  MIC: 0.06 µg/mL (≈ 0.156 µM)
Escherichia coli [19]
  MIC: 0.5 µg/mL (≈ 1.3 µM)
Escherichia coli [20]
  MIC: 0.06 µg/mL (≈ 0.156 µM)
Klebsiella pneumoniae [21]
  MIC: 4 µg/mL (≈ 10.4 µM)
Escherichia coli [22]
  MIC: 0.06 µg/mL (≈ 0.156 µM)
Escherichia coli [23]
  MIC: 0.06 µg/mL (≈ 0.156 µM)
Escherichia coli [24]
  MIC: 0.25 µg/mL (≈ 0.652 µM)

## C[C@@H](O)[C@H]1C(=O)N2C(C(=O)O)=C(S[C@@H]3CN[C@H](C(=O)Nc4cccc(C(=O)O)c4)C3)[C@H](C)[C@H]12
Escherichia coli [1]
  MIC: 0.06 µg/mL (≈ 0.126 µM)
Escherichia coli [2]
  MIC: 0.06 µg/mL (≈ 0.126 µM)
Escherichia coli [3]
  MIC: 0.06 µg/mL (≈ 0.126 µM)
Escherichia coli [4]
  MIC: 0.06 µg/mL (≈ 0.126 µM)
Escherichia coli [5]
  MIC: 0.06 µg/mL (≈ 0.126 µM)
Escherichia coli [6]
  MIC: 0.06 µg/mL (≈ 0.126 µM)
Escherichia coli [7]
  MIC: 0.06 µg/mL (≈ 0.126 µM)
Escherichia coli [8]
  MIC: 0.06 µg/mL (≈ 0.126 µM)
Escherichia coli [9]
  MIC: 0.06 µg/mL (≈ 0.126 µM)
Escherichia coli [10]
  MIC: 0.06 µg/mL (≈ 0.126 µM)
Escherichia coli [11]
  MIC: 0.06 µg/mL (≈ 0.126 µM)
Escherichia coli [12]
  MIC: 0.06 µg/mL (≈ 0.126 µM)
Escherichia coli [13]
  MIC: 0.06 µg/mL (≈ 0.126 µM)
Escherichia coli [14]
  MIC: 0.06 µg/mL (≈ 0.126 µM)
Escherichia coli [15]
  MIC: 2 µg/mL (≈ 4.21 µM)
Escherichia coli [16]
  MIC: 0.06 µg/mL (≈ 0.126 µM)
Escherichia coli [17]
  MIC: 0.06 µg/mL (≈ 0.126 µM)
Escherichia coli [18]
  MIC: 0.06 µg/mL (≈ 0.126 µM)
Escherichia coli [19]
  MIC: 0.5 µg/mL (≈ 1.05 µM)
Escherichia coli [20]
  MIC: 0.06 µg/mL (≈ 0.126 µM)
Klebsiella pneumoniae [21]
  MIC: 8 µg/mL (≈ 16.8 µM)
Escherichia coli [22]
  MIC: 0.06 µg/mL (≈ 0.126 µM)
Escherichia coli [23]
  MIC: 0.06 µg/mL (≈ 0.126 µM)
Escherichia coli [24]
  MIC: 0.25 µg/mL (≈ 0.526 µM)

## C[C@]1(Cn2ccnn2)[C@H](C(=O)O)N2C(=O)C[C@H]2S1(=O)=O [TAZOBACTAM]
[25]
  Ki: 53 µM
Klebsiella pneumoniae [26]
  fold change (FC): 1.7
Klebsiella pneumoniae [27]
  fold change (FC): 2.2
[28]
  Ki: 174 µM

## C[C@@H](O)[C@H]1C(=O)N2C(C(=O)O)=C(S[C@@H]3CN[C@H](CNS(N)(=O)=O)C3)[C@H](C)[C@H]12 [DORIPENEM]
Escherichia coli [1]
  MIC: 0.06 µg/mL (≈ 0.143 µM)
Escherichia coli [2]
  MIC: 0.06 µg/mL (≈ 0.143 µM)
Escherichia coli [3]
  MIC: 0.06 µg/mL (≈ 0.143 µM)
Escherichia coli [4]
  MIC: 0.06 µg/mL (≈ 0.143 µM)
Escherichia coli [5]
  MIC: 0.06 µg/mL (≈ 0.143 µM)
Escherichia coli [6]
  MIC: 0.06 µg/mL (≈ 0.143 µM)
Escherichia coli [7]
  MIC: 0.06 µg/mL (≈ 0.143 µM)
Escherichia coli [8]
  MIC: 0.06 µg/mL (≈ 0.143 µM)
Escherichia coli [9]
  MIC: 0.06 µg/mL (≈ 0.143 µM)
Escherichia coli [10]
  MIC: 0.06 µg/mL (≈ 0.143 µM)
Escherichia coli [11]
  MIC: 0.06 µg/mL (≈ 0.143 µM)
Escherichia coli [12]
  MIC: 0.06 µg/mL (≈ 0.143 µM)
Escherichia coli [13]
  MIC: 0.06 µg/mL (≈ 0.143 µM)
Escherichia coli [14]
  MIC: 0.06 µg/mL (≈ 0.143 µM)
Escherichia coli [15]
  MIC: 4 µg/mL (≈ 9.51 µM)
Escherichia coli [16]
  MIC: 0.06 µg/mL (≈ 0.143 µM)
Escherichia coli [17]
  MIC: 0.06 µg/mL (≈ 0.143 µM)
Escherichia coli [18]
  MIC: 0.06 µg/mL (≈ 0.143 µM)
Escherichia coli [19]
  MIC: 0.25 µg/mL (≈ 0.595 µM)
Escherichia coli [20]
  MIC: 0.06 µg/mL (≈ 0.143 µM)
Klebsiella pneumoniae [21]
  MIC: 4 µg/mL (≈ 9.51 µM)
Escherichia coli [22]
  MIC: 0.06 µg/mL (≈ 0.143 µM)
Escherichia coli [23]
  MIC: 0.06 µg/mL (≈ 0.143 µM)
Escherichia coli [24]
  MIC: 0.25 µg/mL (≈ 0.595 µM)

## CC1(C)[C@H](C(=O)O)N2C(=O)C[C@H]2S1(=O)=O [SULBACTAM]
[25]
  Ki: 97 µM
Klebsiella pneumoniae [26]
  fold change (FC): 1.7
Klebsiella pneumoniae [27]
  fold change (FC): 4.2
[28]
  Ki: 703 µM
